Laboratory results reported in PubChem BioAssay.
Active and inactive are the calls of the source.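 Rule for the calls, unless noted: active = inhibition at or above 50% at 10 µM; inactive = inhibition below 50%.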

Experiments:
[1] = inhibitors of TNFa-induced NFkB p65 translocation, primary screen, imaging, HUVEC, MLSMR starter and 10KST1 sets (AID 438;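 active = inhibition above 20% together with a positive visual image hit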;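 note: compound added about 3h40 before a 20 min TNFalpha stimulation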;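 for inhibition: signal is the nuclear over cytoplasmic p65 intensity ratio per well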); settings: HUVEC TNFa-induced p65 nuclear translocation; cell count: measured here: nuclei count (cytotoxicity indicator), at 2.08 µM; inhibition: at 2 µM, stronger effect = higher value, 0% TNFa-plus-vehicle, 100% no-TNFa wells
[2] = inhibitors of mutant huntingtin aggregation, primary screen, imaging, exon1htt(103Q)mCFP cells, high-content imaging (AID 483;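 active = visual image review flags a hit and inhibition of aggregation exceeds 20%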;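 note: compound exposure lasted 3 days before fixation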;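 for nuclei count: percent of the per-plate median nuclei count of sample wells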); settings: exon1htt(103Q)mCFP cell line, aggregate imaging, at 2 µM; inhibition of aggregation: stronger effect = higher value; nuclei count: measured here: cell count, toxicity
[3] = inhibitors of E-selectin induction by TNFa, primary screen, imaging, HUVEC, immunofluorescence, MLSMR starter and 10KST1 sets (AID 487;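 active = visually confirmed hit in the image check and inhibition above 20%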;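 for inhibition: signal is fraction of cell area covered by stained E-selectin grains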;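 for nuclei count: 100% = median nuclei count of all wells on the same plate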); settings: HUVEC TNFalpha-induced E-selectin immunofluorescence imaging, at 2 µM; inhibition: stronger effect = higher value; nuclei count: measured here: cell number, toxicity
[4] = target: Voltage-gated potassium channel subunit beta-2 (Rattus norvegicus) (UniProt P62483); experiment: KvBeta enzyme negative modulators, primary screen, biochemical, NADPH fluorescence (AID 622;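 active = fluorescence slope higher than the sample average by over 3 SD, cut at about -0.22 in these data, passing the limit was not always enough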;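 note: slope of raw intensity against log time taken from 70 to 1610 s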); settings: recombinant KvBeta, 4-cyanobenzaldehyde reduction, at 10 µM, stronger effect = higher value
[5] = target: Voltage-gated potassium channel subunit beta-2 (Rattus norvegicus) (UniProt P62483); experiment: KvBeta positive modulators, primary screen, biochemical, NADPH fluorescence (AID 623;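 active = NADPH fluorescence slope more negative than the mean of all samples by about 3 SD, 99.7% confidence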;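 note: fluorescence intensity change per second fitted from 20 to 320 s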); settings: Recombinant KvBeta, NADPH fluorescence decrease slope, 10 min; at 10 µM; stronger effect = lower value
[6] = target: Muscarinic acetylcholine receptor M4 (Homo sapiens) (UniProt P08173); experiment: compounds altering M4/GIRK thallium flux, either direction, primary screen, M4 allosteric agonist project, cell-based, HEK293 M4/GIRK, BTC-AM (AID 625;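 active = fluorescence slope after compound addition differing from the mean of all tested samples at 99.7% confidence, mostly higher but some lower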;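 note: thallium influx through GIRK channels coupled to M4 in HEK293 cells with BTC-AM dye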); settings: at 10 µM, actives lie on both sides
In short: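 Assay system: HEK293 cells with M4 receptor and GIRK channels / Controls: carbachol and DMSO controls / Schedule: 1 h dye loading, 2 min kinetic read / Technique: kinetic fluorescence with BTC-AM dye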

[7] = inhibitors of Sendai virus-induced IRF3 signaling, primary screen, TLR/RLR signaling modifier project, cell-based, Sendai virus stimulus, luciferase, 10K MLSCN set (AID 602276); settings: HEK293 RL24 IRF3 luciferase reporter, at 10 µM, stronger effect = higher value;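 note: firefly luciferase from ISG56 promoter only with Renilla not read in this screen; 0% = Sendai virus plus DMSO and 100% = medium plus DMSO without virus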
[8] = inhibitors of poly I:C-induced TLR3 signaling, primary screen, cell-based, poly I:C stimulus, luciferase, 10K MLSCN set (AID 602277;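 active = inhibition of the reporter signal at or above 50%; inactive = inhibition below 50%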); settings: HEK293-TLR3 RL24 IRF3 luciferase reporter, at 10 µM, stronger effect = higher value

Chain of Muscarinic acetylcholine receptor M4 (Homo sapiens) (P08173 whole entry, looked up): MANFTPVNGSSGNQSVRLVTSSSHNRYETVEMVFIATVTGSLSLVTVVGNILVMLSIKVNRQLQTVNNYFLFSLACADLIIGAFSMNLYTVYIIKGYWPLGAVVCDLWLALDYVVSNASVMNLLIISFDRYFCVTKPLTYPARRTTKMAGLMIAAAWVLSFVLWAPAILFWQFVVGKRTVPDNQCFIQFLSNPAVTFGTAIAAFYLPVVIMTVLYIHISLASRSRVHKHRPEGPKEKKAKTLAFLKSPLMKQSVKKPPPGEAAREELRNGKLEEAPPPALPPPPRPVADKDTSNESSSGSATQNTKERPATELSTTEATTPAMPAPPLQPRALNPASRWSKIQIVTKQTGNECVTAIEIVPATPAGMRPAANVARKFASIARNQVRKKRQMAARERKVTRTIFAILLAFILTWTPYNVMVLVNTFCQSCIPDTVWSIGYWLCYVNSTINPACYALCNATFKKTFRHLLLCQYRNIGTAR
Chain of Voltage-gated potassium channel subunit beta-2 (Rattus norvegicus) (P62483 whole entry, looked up): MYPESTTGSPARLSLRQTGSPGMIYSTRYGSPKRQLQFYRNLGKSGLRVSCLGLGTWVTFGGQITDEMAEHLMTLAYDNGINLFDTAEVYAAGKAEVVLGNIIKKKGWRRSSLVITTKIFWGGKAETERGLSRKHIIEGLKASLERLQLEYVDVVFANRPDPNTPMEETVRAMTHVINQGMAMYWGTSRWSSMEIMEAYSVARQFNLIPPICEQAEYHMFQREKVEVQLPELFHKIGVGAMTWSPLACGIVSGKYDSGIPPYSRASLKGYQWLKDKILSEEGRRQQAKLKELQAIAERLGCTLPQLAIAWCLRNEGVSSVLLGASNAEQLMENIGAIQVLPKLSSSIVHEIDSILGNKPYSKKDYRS

Row | SMILES | cell count [1] | inhibition [1] | inhibition of aggregation [2] | nuclei count [2] [%] | inhibition [3] | nuclei count [3] [%] | fluorescence slope [4] | NADPH fluorescence slope [5] | fluorescence slope [6] | inhibition [7] | inhibition [8]
1 | CCOC(=O)c1cnn(-c2ncnc3c2cnn3Cc2ccccc2)c1N | 410 | -4.6% (inactive) | 8.7% (inactive) | 100 | -19.2% (inactive) | 118 | -0.51 (inactive) | 1.3e-05 (inactive) | 0.0057 (inactive) | 17.2% (inactive) | 17.4% (inactive)
2 | COC(=O)c1cc(Br)c(=O)n(CCC2=CCCCC2)c1 | 559 | 0% (inactive) | -16.7% (inactive) | 110 | 6.3% (inactive) | 122 | -0.497 (inactive) | 9.3e-05 (inactive) | 0.00488 (inactive) | -1.92% (inactive) | 9.19% (inactive)
3 | Cc1ccc(C)c(SCC(=O)Nc2nnc(-c3ccccc3)o2)c1 | 395 | -16.8% (inactive) | -12.6% (inactive) | 99.9 | -16.3% (inactive) | 124 | -0.586 (inactive) | -3.2e-05 (inactive) | 0.00772 (inactive) | 13.5% (inactive) | 19.4% (inactive)
4 | CCC(Sc1ccc(C(=O)O)cc1)C(=O)O (centres undefined) | 319 | -1.8% (inactive) | -13.8% (inactive) | 110 | -40.5% (inactive) | 109 | -0.566 (inactive) | -2.4e-05 (inactive) | 0.0053 (inactive) | 1.75% (inactive) | 7.14% (inactive)
5 | CN(C)C(=O)CN(c1ccc(F)c(Cl)c1)S(C)(=O)=O | 352 | -2.1% (inactive) | -0.4% (inactive) | 104 | 5.1% (inactive) | 109 | -0.56 (inactive) | -8.3e-05 (inactive) | 0.00357 (inactive) | 1.05% (inactive) | 9.43% (inactive)
6 | CCOC(=O)c1c(NC(=O)c2ccoc2C)sc2c1CCC2 | 310 | 0% (inactive) | -0.4% (inactive) | 96.2 | -3.2% (inactive) | 96.3 | -0.407 (inactive) | -1.2e-05 (inactive) | 0.00584 (inactive) | 15.7% (inactive) | -10.1% (inactive)
7 | O=C(Cc1cccs1)Nc1ccccc1C(=O)O | 365 | 2.6% (inactive) | 13.3% (inactive) | 99.5 | -7.6% (inactive) | 113 | -0.524 (inactive) | -3.3e-05 (inactive) | 0.00502 (inactive) | -8.52% (inactive) | -27.9% (inactive)
8 | Cc1nnc(NC(=O)Nc2cccc(Cl)c2)s1 | 481 | -9.3% (inactive) | -4.3% (inactive) | 66.7 | 9.5% (inactive) | 114 | -0.574 (inactive) | -1.8e-05 (inactive) | 0.00561 (inactive) | -25% (inactive) | -88.8% (inactive)
9 | CCCc1nc2ccccc2c2nc(N)nn12 | 435 | 7.7% (inactive) | 13.1% (inactive) | 82.1 | 21.4% (inactive) | 101 | -0.458 (inactive) | 3.4e-05 (inactive) | 0.00513 (inactive) | 13.7% (inactive) | 12.1% (inactive)
10 | CC(NC(=O)OCc1ccccc1)C(=O)N1CC(O)CC1C(=O)O (centres undefined) | 280 | 0.9% (inactive) | 2.6% (inactive) | 79.3 | 26.8% (inactive) | 85.4 | -0.562 (inactive) | -1.6e-05 (inactive) | 0.00618 (inactive) | 16.9% (inactive) | 22.2% (inactive)
11 | COc1ccc(-c2cnc(SCC(=O)Nc3ccc4c(c3)OCO4)n2Cc2ccco2)cc1 | 450 | 17.8% (inactive) | -8.7% (inactive) | 105 | -1.8% (inactive) | 110 | -0.5 (inactive) | -2.5e-05 (inactive) | 0.00501 (inactive) | 2.4% (inactive) | 36.8% (inactive)
12 | COc1ccc(-c2cc(C(F)(F)F)nc(SCC(=O)NCc3ccco3)n2)cc1OC | 614 | -9.9% (inactive) | -5.9% (inactive) | 94 | -20.4% (inactive) | 103 | -0.304 (inactive) | -1.1e-05 (inactive) | 0.00529 (inactive) | 24.6% (inactive) | 23.2% (inactive)
13 | CCSc1oc(-c2ccco2)nc1S(=O)(=O)c1ccccc1 | 584 | -7.9% (inactive) | -18% (inactive) | 107 | 4.3% (inactive) | 105 | -0.316 (inactive) | -2.1e-05 (inactive) | 0.00508 (inactive) | -7.74% (inactive) | -0.253% (inactive)
14 | Cc1cc2c(cc(C(=O)NCc3cccnc3)n2Cc2ccc(Cl)cc2)o1 | 672 | -16.6% (inactive) | -46.1% (inactive) | 127 | -91.9% (inactive) | 99.8 | -0.49 (inactive) | -2.7e-06 (inactive) | 0.00518 (inactive) | 12.1% (inactive) | 14.8% (inactive)
15 | CC1(c2ccc(OC(F)F)cc2)NC(=O)N(CC(=O)Nc2ccc3c(c2)OCO3)C1=O (centres undefined) | 404 | -6.6% (inactive) | -11.2% (inactive) | 109 | -7.1% (inactive) | 107 | -0.576 (inactive) | -6.3e-05 (inactive) | 0.00647 (inactive) | -3.26% (inactive) | 2.25% (inactive)
16 | COc1ccccc1N1CCN(CCCNC(=O)Nc2ccccc2)CC1 | 377 | 8.7% (inactive) | 8.2% (inactive) | 96.1 | -129% (inactive) | 106 | -0.449 (inactive) | 1.8e-05 (inactive) | 0.00541 (inactive) | 15.3% (inactive) | 23.9% (inactive)
17 | CCOC(=O)c1sc(C)c2c(=O)n(CC)nnc12 | 304 | 0.8% (inactive) | -14.4% (inactive) | 102 | -56% (inactive) | 109 | -0.523 (inactive) | -2.3e-06 (inactive) | 0.00361 (inactive) | 6.72% (inactive) | 4.72% (inactive)
18 | O=c1oc2ccccc2c(N2CCCCC2)c1CN1CCCCC1 | 731 | -5.4% (inactive) | -7.2% (inactive) | 108 | 25.6% (inactive) | 104 | -0.549 (inactive) | -6.2e-05 (inactive) | 0.00538 (inactive) | -13.6% (inactive) | -1.22% (inactive)
19 | Cc1csc(NC(=O)c2sc3nc(-c4cccs4)ccc3c2N)n1 | 340 | -1.9% (inactive) | 30.2% (inactive) | 68.7 | -5.9% (inactive) | 90.5 | -0.0131 (active) | 2.9e-06 (inactive) | 0.0189 (active) | -19.2% (inactive) | -115% (inactive)
